From ChEMBL document CHEMBL1134309, “O-Phosphonatomethylcholine, its analogues, alkyl esters, and their biological activity” (J Med Chem, 2001)

Columns and labels:
MES-SA (Homo sapiens) [1] = experiment: In vitro cytotoxic activity against uterine sarcoma (MES-SA) cells assayed by inhibition of [3H]-labeled thymidine incorporation
HT-29 [2] = experiment: In vitro cytotoxic activity against colon adenocarcinoma (HT-29) cells assayed by inhibition of [3H]-labeled thymidine incorporation; type: functional, cell-based; conditions: Homo sapiens
How it was run: (§1)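 Human tumour lines in 10% FBS medium (HT-29 and MES-SA in McCoy's 5a; NCI-H460 in RPMI 1640; DU-145 in MEM/Earle's), 37 °C, 5% CO2. Trypsin/EDTA-harvested, plated at 1 × 10⁴ cells/well, attached ~4 h. Serial dilutions tested, 8 wells/concentration. [methyl-³H]thymidine, 0.25 μCi/well, added at 24 h, then 48 more h (72 h total). Cells Triton-lysed, filter-harvested, counted. IC50 is the average of 3–5 determinations.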

NCI-H460 [3] = experiment: In vitro cytotoxic activity against nonsmall cell lung carcinoma (NCI-H460) cells assayed by inhibition of [3H]-labeled thymidine incorporation; type: functional, cell-based; conditions: Homo sapiens
How it was run: as §1

Lymphoma cell line = experiment: Percent decrease of Lymphoma mass of animals treated with the compound; type: functional; parameters: scale not given: the % may be the effect or the level left
How it was run: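 Male SD rats, 2 months old, ~300 g, 4 per group. 10⁶ SD lymphoma cells given s.c. to the right flank. From day 10, drug in PBS pH 7.2 (3 mL, 1 mg/mL) was injected once daily next to the tumour for 10 days; controls got PBS only. Rats were killed 24 h later and lymphomas weighed. Result is mean mass decrease versus controls.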

DU-145 [4] = experiment: In vitro cytotoxic activity against prostate carcinoma (DU-145) cells assayed by inhibition of [3H]-labeled thymidine incorporation; type: functional, cell-based; conditions: Homo sapiens
How it was run: as §1

HT-29 [5] = experiment: In vitro cytotoxic activity against colon adenocarcinoma (HT-29) cells assayed by inhibition of [3H]-labeled thymidine incorporation; Not calculable; type: functional, cell-based, Homo sapiens
How it was run: as §1

MES-SA (Homo sapiens) [6] = experiment: In vitro cytotoxic activity against uterine sarcoma (MES-SA) cells assayed by inhibition of [3H]-labeled thymidine incorporation; Not calculable
DU-145 [7] = experiment: In vitro cytotoxic activity against prostate carcinoma (DU-145) cells assayed by inhibition of [3H]-labeled thymidine incorporation; Not calculable; type: functional, cell-based, Homo sapiens
How it was run: as §1

NCI-H460 [8] = experiment: In vitro cytotoxic activity against nonsmall cell lung carcinoma (NCI-H460) cells assayed by inhibition of [3H]-labeled thymidine incorporation; Not calculable; type: functional, cell-based, Homo sapiens
How it was run: as §1

| SMILES | IC50 (MES-SA (Homo sapiens) [1]) [nM] | IC50 (HT-29 [2]) [nM] | IC50 (NCI-H460 [3]) [µM] | Activity (Lymphoma cell line) [%] | IC50 (DU-145 [4]) [µM] | IC50 (HT-29 [5]) | IC50 (MES-SA (Homo sapiens) [6]) | IC50 (DU-145 [7]) | IC50 (NCI-H460 [8]) |
| --- | --- | --- | --- | --- | --- | --- | --- | --- | --- |
| CCCCCCCCCCCCCCCCOP(=O)([O-])COCC[N+](C)(C)C | 2110 | 4760 | 15.7 | 41 | 17.2 | – | – | – | – |
| CCCCCCCCCCCCCCCOP(=O)([O-])COCC[N+](C)(C)C | 9590 | – | 18 | – | 19.9 | Not calculable | – | – | – |
| CCCCCCCCCCCCOP(=O)([O-])COCC[N+](C)(C)C | – | – | 138 | – | 133 | Not calculable | Not calculable | – | – |
| CCCCCCCCCCCCCCOP(=O)([O-])COCC[N+](C)(C)C | – | 12200 | 40.3 | 30 | – | – | Not calculable | Not calculable | – |
| CCCCCCCCCCOP(=O)([O-])COCC[N+](C)(C)C | – | – | – | – | – | Not calculable | Not calculable | Not calculable | Not calculable |
| Nc1ccn([C@@H]2O[C@H](CO)[C@@H](O)C2(F)F)c(=O)n1 [GEMCITABINE] | 9.2 | 3 | 0.0078 | – | 0.0356 | – | – | – | – |
| CCCCCCCCCCCCCCCCOP(=O)([O-])OCC[N+](C)(C)C [MILTEFOSINE] | 5350 | 6150 | 6.62 | – | 24.9 | – | – | – | – |
| CC(=O)O[C@H]1C(=O)[C@@]2(C)[C@H]([C@H](OC(=O)c3ccccc3)[C@]3(O)C[C@H](OC(=O)[C@H](O)[C@@H](NC(=O)c4ccccc4)c4ccccc4)C(C)=C1C3(C)C)[C@]1(OC(C)=O)CO[C@@H]1C[C@@H]2O [PACLITAXEL] | 0.04 | 0.16 | 0.00014 | – | – | – | – | – | – |
| CC[C@]1(O)C[C@H]2CN(CCc3c([nH]c4ccccc34)[C@@](C(=O)OC)(c3cc4c(cc3OC)N(C=O)[C@H]3[C@@](O)(C(=O)OC)[C@H](OC(C)=O)[C@]5(CC)C=CCN6CC[C@]43[C@@H]65)C2)C1 [VINCRISTINE] | 0.02 | 0.01 | 0.00013 | – | 0.00112 | – | – | – | – |
